Test results as given in PMC8741576 (Molecular Diversity, 2022).
Where two headings read alike, the source gives them in different places.

Assays:
[1] = Cytotoxicity in MT-4 cell culture; assay type: cell-based; conditions: human, MT-4 cells
human coronavirus OC43 = experiment: Antiviral assay, virus-induced cytopathic effect, MTS, HEL cells; assay type: cell-based; conditions: HEL cell culture
[2] = system: HEL 299 normal human lung fibroblasts; experiment: Antiproliferative screening on noncancerous cells; conditions: Homo sapiens, HEL 299, read-out: IC50 HEL 299
[3] = system: Z-138 non-Hodgkin lymphoma cells; experiment: Antiproliferative screening, IncuCyte cell growth; assay type: cell-based; conditions: Homo sapiens, Z-138, 72 h, read-out: IC50 Z-138
[4] = system: HCT-116 colorectal carcinoma cells; experiment: Antiproliferative screening, MTS cell viability assay; assay type: cell-based; conditions: Homo sapiens, HCT-116, 72 h, read-out: IC50 HCT-116
HIV-1 NL4.3 = experiment: Antiretroviral assay in MT-4 cells, cytopathic effect; assay type: cell-based
How it was run: (§1)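 MT-4 cells (1 × 10^6 cells/mL) were pre-incubated with test compound for 30 min at 37 °C. HIV-1 NL4.3 or HIV-2 ROD was then added according to the CCID50 of the viral stock. Cytopathic effect was scored microscopically 5 days post-infection. […] SI was taken as the CC50/EC50 ratio.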

[5] = system: DND-41 acute lymphoblastic leukemia cells; experiment: Antiproliferative screening, IncuCyte cell growth; assay type: cell-based; conditions: Homo sapiens, DND41, 72 h, read-out: IC50 DND-41
[6] = system: Capan-1 pancreatic adenocarcinoma cells; experiment: Antiproliferative screening, MTS cell viability assay; assay type: cell-based; conditions: Homo sapiens, CAPAN-1, 72 h, read-out: IC50 Capan-1
[7] = system: LN-229 glioblastoma cells; experiment: Antiproliferative screening, MTS cell viability assay; assay type: cell-based; conditions: Homo sapiens, LN-229, 72 h, read-out: IC50 LN-229
[8] = system: K-562 chronic myeloid leukemia cells; experiment: Antiproliferative screening, IncuCyte cell growth; assay type: cell-based; conditions: Homo sapiens, K562, 72 h, read-out: IC50 K-562
in vitro [9] = conditions: human
[10] = system: NCI-H460 lung carcinoma cells; experiment: Antiproliferative screening, MTS cell viability assay; assay type: cell-based; conditions: Homo sapiens, NCI-H460, 72 h, read-out: IC50 NCI-H460
in vitro [11] = conditions: human; remark: listed apart in the source
HIV-2 ROD = experiment: Antiretroviral assay in MT-4 cells, cytopathic effect; assay type: cell-based
How it was run: as §1

[12] = system: HL-60 acute myeloid leukemia cells; experiment: Antiproliferative screening, IncuCyte cell growth; assay type: cell-based; conditions: Homo sapiens, HL-60, 72 h, read-out: IC50 HL-60
[13] = system: human solid tumor and leukemia cell lines; assay type: cell-based; conditions: read-out: Antiproliferative IC50 across cancer cell lines
[14] = system: C. violaceum ATCC31532 QS-reporter strain; experiment: Anti-QS screening, violacein production; assay type: cell-based; conditions: Chromobacterium violaceum, ATCC31532, read-out: Anti-QS IC50
MT-4 cells = experiment: Cytotoxicity in MT-4 cell culture; assay type: cell-based; conditions: read-out: Cytotoxicity (CC50); MT-4 cell culture

| SMILES | CC50 at 5 days [1] | SI, selectivity index (CC50 to EC50 ratio) OC43 (human coronavirus OC43) | IC50 [2] | IC50 [3] | IC50 [4] | SI, selectivity index (CC50 to EC50 ratio) HIV-1 NL4.3 (HIV-1 NL4.3; MT-4 cell culture) | IC50 [5] | IC50 [6] | IC50 [7] | IC50 [8] | IC50 [10] | CC50 (in vitro [11]) | IC50 [12] | SI, selectivity index (CC50 to EC50 ratio) 229E (human coronavirus 229E; HEL cell culture) | also measured |
| --- | --- | --- | --- | --- | --- | --- | --- | --- | --- | --- | --- | --- | --- | --- | --- |
| CCN(CC)CCCC(C)Nc1ccnc2cc(Cl)ccc12 (stereo not drawn) [CQ, chloroquine, reference compound] | > 100 µM | 31.4 | 84.7 ± 15.3 µM | 47.4 ± 5.3 µM | 65.5 ± 7.3 µM | > 3.2 | 59.5 ± 3.5 µM | 46.1 ± 1.3 µM | 8.9 ± 2.3 µM | 50.6 ± 2.9 µM | > 100 µM | 40.8 ± 2.2 µM | > 100 µM |  | SI, selectivity index (CC50 to EC50 ratio) 229E (human coronavirus 229E): 29.1; selectivity ratio (in vitro [9]): ~30; SI, selectivity index (CC50 to EC50 ratio) HIV-2 ROD (HIV-2 ROD; MT-4 cell culture): > 26.3 |
| Nc1cc(Cl)ccc1C(=O)NCCCCNc1ccnc2cc(Cl)ccc12 [Compound 12, 2-Amino-4-chloro-N-{4-[(7-chloroquinolin-4-yl)amino]butyl}benzamide] |  | > 10.4 | 7.4 ± 1.2 µM | 7.2 ± 2.6 µM | 8.9 ± 3 µM |  | 9.2 ± 2.2 µM | 6.3 ± 2.8 µM | 2.8 ± 1.2 µM | 8.4 ± 3.2 µM | 7.3 ± 1.5 µM | 8.3 ± 0.78 µM | 9.8 ± 3.5 µM | 4.6 | IC50 [13]: 2 to 10 µM |
| Nc1ccc(Br)cc1C(=O)NCCCCNc1ccnc2cc(Cl)ccc12 [Compound 13, 2-Amino-5-bromo-N-{4-[(7-chloroquinolin-4-yl)amino]butyl}benzamide] |  | 5.0 | 7.8 ± 1.8 µM | 6 ± 2.6 µM | 7 ± 0.3 µM |  | 7.8 ± 4.1 µM | 5.4 ± 1.8 µM | 3.1 ± 0.8 µM | 7.7 ± 1.1 µM | 5.3 ± 0.4 µM | 7.5 ± 1.3 µM | 10.3 ± 3.2 µM | 5.4 | IC50 [13]: 2 to 10 µM; IC50 [14]: 3.7 µM |
| COc1cc(NC(C)CCCNC(=O)c2ccccc2N)c2ncccc2c1 (stereo not drawn) [Compound 14, 2-Amino-N-{4-[(6-methoxyquinolin-8-yl)amino]pentyl}benzamide] | 78.2 ± 9.3 µM |  | > 100 µM | > 100 µM | > 100 µM | 8.4 | > 100 µM | > 100 µM | > 100 µM | > 100 µM | 76.7 ± 25 µM |  | > 100 µM |  |  |
| COc1cc(NC(C)CCCNC(=O)c2cc(Br)ccc2N)c2ncccc2c1 (stereo not drawn) [Compound 16, 2-Amino-5-bromo-N-{4-[(6-methoxyquinolin-8-yl)amino]pentyl}benzamide] | 56.4 ± 1.6 µM |  | > 100 µM | > 100 µM | > 100 µM | 4.0 | > 100 µM | > 100 µM | > 100 µM | > 100 µM | > 100 µM |  | > 100 µM |  |  |
| CC(Cn1cnc2c(N)ncnc21)OCP(=O)(O)O (stereo not drawn) [PMPA, 2-phosphonomethoxypropyl adenine] |  |  |  |  |  |  |  |  |  |  |  |  |  |  | CC50 (MT-4 cells): > 100 µM; EC50 (HIV-1 NL4.3; read-out: Antiviral activity (EC50) HIV-1 NL4.3, MT-4 cell culture, 5 days post-infection): 1.6 µM; EC50 (HIV-2 ROD; read-out: Antiviral activity (EC50) HIV-2 ROD, MT-4 cell culture, 5 days post-infection): 0.6 µM |
| COc1cc(NC(C)CCCN)c2ncccc2c1 (stereo not drawn) [PQ, primaquine, reference compound] | 17.9 ± 8 µM |  | > 100 µM | 11.4 ± 1.1 µM | 53.9 ± 4.2 µM |  | 50.2 ± 16.7 µM | 45.6 ± 3.5 µM | 45.4 ± 1.2 µM | 40.5 ± 6 µM | > 100 µM | > 100 µM | 28.4 ± 1.6 µM |  | Anti-HIV / antiretroviral activity in words (HIV-1 NL4.3; MT-4 cells): no anti-HIV activity; Anti-HIV / antiretroviral activity in words (HIV-2 ROD; MT-4 cells): no anti-HIV activity |
| CCC(CC)COC(=O)[C@H](C)N[P@](=O)(OC[C@H]1O[C@@](C#N)(c2ccc3c(N)ncnn23)[C@H](O)[C@@H]1O)Oc1ccccc1 [Remdesivir, remdesivir, reference compound] |  | > 250 |  |  |  |  |  |  |  |  |  | > 10 µM |  | > 160 |  |
